Shown are actives, neighbours in structure and some others; about 4.8% of the full set was active somewhere.
NLRP3 yeast inh: inhibitors of NALP3 inflammasome in yeast. hit rate 0.39% among 330,000. Yeast reconstituted NLRP3/ASC/caspase-1, beta-gal luminescence, 24 h. inhibition, % at 10 µM;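 active means inhibition of 50% or more; inactive means inhibition below 50%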;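 further: plate controls were induced DMSO wells for no effect and uninduced yeast grown without galactose for full effect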
ALR inh: human ALR oxidase inhibition via reduced H2O2; purified ALR, DTT oxidation, H2O2 HRP-luminol luminescence; P55789; AID 485317; inhibition, % (no concentration beside the values); hit rate 3.8% among 290,000;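 active means mean replicate inhibition above about 79%, with every replicate also reaching it, limit read from the data; inconclusive means only one of the two criteria met; inactive means mean below limit and not every replicate reaching it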
Target sequence (P55789 whole entry, looked up): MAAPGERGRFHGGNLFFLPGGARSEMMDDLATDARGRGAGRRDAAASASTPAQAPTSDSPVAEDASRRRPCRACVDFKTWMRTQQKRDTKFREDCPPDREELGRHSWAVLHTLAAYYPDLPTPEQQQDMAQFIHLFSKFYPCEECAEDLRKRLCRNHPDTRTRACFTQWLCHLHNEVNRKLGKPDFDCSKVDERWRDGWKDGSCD
Calb FLC: C. albicans growth modulation with fluconazole; hit rate 0.57% among 300,000; C. albicans CaCi-2 + fluconazole, Alamar Blue growth, 48 h; AID 1979; growth inhibition, % (test concentration not listed);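 active means growth inhibition above about 58% in most replicates, limit read from the data, passing the limit was not always enough; inconclusive means exactly half the replicates above a set limit; inactive means most replicates below a set limit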;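 further: all wells also contain fluconazole at 8 µg/ml as a sub-toxic cotreatment; 0% = median of DMSO wells and 100% = median of geldanamycin control wells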
ATG4B inhibitor: blocks human ATG4B protease cleavage of LC3 substrate | Q9Y4P1 | ATG4B cleavage of LC3-PLA2, NBD-HPC fluorescence, 1 h | inhibition, % at 8.33 µM | hit rate 0.51% among 340,000; in the data active means inhibition above about 40%
NALP1 inh: NALP1 inhibition; S. cerevisiae NALP1/ASC/caspase-1 growth, X-gal OD620, 72 h; AID 2071; hit rate 0.61% among 280,000; inhibition, % at 10 µM; in the data active means inhibition mostly above about 24%, no sharp cut-off; inactive means mostly below about 32%
UCH37 DUB inh: human UCH37 deubiquitinating enzyme inhibition | Q9Y5K5 | purified proteasome/UCH37, Ub-AMC cleavage fluorescence | inhibition, % (test concentration not listed) | hit rate 0.33% among 330,000;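 active means mean inhibition over replicate wells above about 20%, limit read from the data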;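 further: 0% = compound-free wells with enzyme and 100% = wells lacking proteasome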
Target sequence (Q9Y5K5 whole entry, looked up): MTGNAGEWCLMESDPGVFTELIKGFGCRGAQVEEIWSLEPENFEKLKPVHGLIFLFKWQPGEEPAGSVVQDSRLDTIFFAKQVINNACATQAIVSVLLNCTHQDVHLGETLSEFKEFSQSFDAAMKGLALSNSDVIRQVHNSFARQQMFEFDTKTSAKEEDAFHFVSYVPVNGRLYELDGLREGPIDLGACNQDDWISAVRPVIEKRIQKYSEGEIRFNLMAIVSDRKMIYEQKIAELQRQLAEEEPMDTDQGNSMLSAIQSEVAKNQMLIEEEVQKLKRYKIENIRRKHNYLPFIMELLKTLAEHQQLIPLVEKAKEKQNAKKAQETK
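System: Proteasome-associated human UCH37 deubiquitinase; Input: 0.15 nM proteasome in added enzyme buffer; Also added: Ub-AMC substrate from 1 µM stock; Incubation: 30 min compound-proteasome preincubation then 25 min substrate reaction, room temperature; Detection: fluorescence, ex 355 nm, em 460 nm; Read-out: % inhibition of Ub-AMC cleavage fluorescence; Benchmarks: no-proteasome and no-compound wells.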
* hit, by the source's call.

For COc1ccccc1C=NN(C(C)=O)c1nc(-c2ccc(F)cc2)cs1 the results were UCH37 DUB inh 7.3.
For CC(=NNc1nc(N2CCOCC2)nc(N2CCOCC2)n1)c1ccc([N+](=O)[O-])cc1 the results were UCH37 DUB inh 9.5.
`COc1ccc(/C=C/C(=O)NC(=S)NNC(=O)Cc2cccs2)cc1OC` gave NLRP3 yeast inh 9.7, ALR inh -62.4, Calb FLC 2.3, ATG4B inhibitor -14.2, NALP1 inh 2.0 and UCH37 DUB inh 2.7.
For CC(C)Cn1nc(NS(=O)(=O)c2cccc3nonc23)c2cc3ccccc3nc21 the results were NLRP3 yeast inh 4.9, ALR inh 97.3*, Calb FLC 22.6, ATG4B inhibitor 5.3, NALP1 inh -26.8 and UCH37 DUB inh 9.2.
`CSc1ccc(C=NNC(=O)CN2CCN(Cc3ccccc3)CC2)cc1` gave UCH37 DUB inh -7.5.
Screening CCCCNC(=O)CC(C(=O)N1CCc2ccccc21)n1ccnc1 (configuration not stated) returned NLRP3 yeast inh 5.7, ALR inh -12.0, Calb FLC -2.7, ATG4B inhibitor -2.6, NALP1 inh 6.7 and UCH37 DUB inh 0.4.
Screening CCCCC(C)=NNC(=O)C(=O)NCCc1ccccc1 returned UCH37 DUB inh 0.5.
COc1cc([C@@H]2c3cc4c(cc3[C@H](O)[C@H]3COC(=O)[C@H]23)OCO4)cc(OC)c1OC was read as NLRP3 yeast inh 9.1, ATG4B inhibitor -2.4, NALP1 inh 13.8 and UCH37 DUB inh 4.8.
`Nc1ccc(-c2nc3c(Cl)cc(N)cc3[nH]2)cc1` gave NLRP3 yeast inh 12.1, ALR inh 98.8*, Calb FLC 0.1, ATG4B inhibitor -0.5, NALP1 inh 3.2 and UCH37 DUB inh -273.6.
CC(=NC1CC1)c1c(-c2ccccc2)[nH]n(-c2nc3ccccc3s2)c1=O was read as NLRP3 yeast inh 17.2, ALR inh 31.6, Calb FLC -5.0, ATG4B inhibitor -12.7, NALP1 inh 13.2 and UCH37 DUB inh 5.4.
`CCOC(=O)Cn1c(=O)oc2cc(S(=O)(=O)NCCC(C)C)ccc21` gave NLRP3 yeast inh 2.5, ALR inh 5.5, Calb FLC -0.4, ATG4B inhibitor -6.8, NALP1 inh 40.6* and UCH37 DUB inh 4.5.
Screening Cc1nc2ccccc2n1CC(=O)NN=Cc1ccccn1 returned UCH37 DUB inh -1.9.
For CC(C)(C)c1ccc(C(=O)NC(=S)NNC(=O)c2cccs2)cc1 the results were ALR inh 98.2*, Calb FLC 2.2, ATG4B inhibitor -6.7, NALP1 inh 26.8 and UCH37 DUB inh 1.2.
For CC[C@H](C)Cc1cn([C@@H](CCCN=C(NC(=O)OC(C)(C)C)NC(=O)OC(C)(C)C)C(=O)NCCCCCCCCCCC(=O)N2CCN(C(=O)OC(C)(C)C)CC2)nn1 the results were NLRP3 yeast inh 21.7, ALR inh -17.0, Calb FLC 86.3*, ATG4B inhibitor -10.1 and UCH37 DUB inh 4.8.
`Cc1ccc2nc(-c3ccc(SCC(=O)N4CCc5ccccc54)nc3)[nH]c2c1` gave NLRP3 yeast inh 10.0, ALR inh -5.1, Calb FLC -13.7, ATG4B inhibitor 2.3, NALP1 inh 28.8 and UCH37 DUB inh -9.4.
For C#CCn1cc(C=NNC(=O)c2cc3ccccc3o2)c2ccccc21 the results were UCH37 DUB inh -78.2.
Screening Cc1cc(C)cc(Oc2ccc(N)cc2)c1 returned NLRP3 yeast inh 39.8, ALR inh 98.5*, Calb FLC -12.0, ATG4B inhibitor -2.6, NALP1 inh 32.2 and UCH37 DUB inh 1.5.
Screening Cc1cccc(C)c1Nc1c(-c2ccsc2)nc2ncccn12 returned NLRP3 yeast inh 11.5, ALR inh 98.2*, Calb FLC -9.6, ATG4B inhibitor 2.2, NALP1 inh 9.1 and UCH37 DUB inh 2.7.
`S=c1[nH]nc(-c2ccccc2)n1N=C/C=C/c1ccco1` gave UCH37 DUB inh 12.3.
`N#Cc1ccccc1Cn1cc(/C=C/[N+](=O)[O-])c2ccccc21` gave NLRP3 yeast inh 3.8, ALR inh 15.4, Calb FLC -36.1, ATG4B inhibitor 10.9, NALP1 inh 74.7* and UCH37 DUB inh 2.2.
`O=C(NN=C1CCCC1)c1n[nH]c2c1CCCC2` gave NLRP3 yeast inh 3.6, ALR inh 99.4*, Calb FLC -15.8, ATG4B inhibitor -3.2, NALP1 inh -5.0 and UCH37 DUB inh 4.4.
`c1ccc2c(c1)CC/C2=N/Nc1nc2ccccc2[nH]1` gave NLRP3 yeast inh 21.6, ALR inh 99.1*, Calb FLC 0.6, ATG4B inhibitor -5.9 and NALP1 inh -0.2.
COc1ccc(C=Nn2c(-c3ccccc3)n[nH]c2=S)cc1 was read as UCH37 DUB inh 4.4.
Screening CN1CCN(C(=S)c2ccc(Br)cc2)CC1 returned NLRP3 yeast inh 0.4, Calb FLC -0.5, ATG4B inhibitor -11.9, NALP1 inh 30.8 and UCH37 DUB inh -0.1.
CCCC=NNC(=O)C1COc2ccccc2O1 (configuration not stated) was read as UCH37 DUB inh 4.7.
For Cc1cccc(OCC(=O)Nc2ccc3nc(C)sc3c2)c1 the results were NLRP3 yeast inh 37.0, ALR inh -4.0, Calb FLC 11.1, ATG4B inhibitor -11.2, NALP1 inh 11.1 and UCH37 DUB inh 2.5.
`CC(=NNC(=O)CN1CCN(Cc2ccc(C)cc2)CC1)c1ccncc1` gave UCH37 DUB inh 0.0.
Screening COc1cc(/C=C/c2ccc(O)cc2)cc(OC)c1 returned NLRP3 yeast inh -14.4, ALR inh 80.0*, Calb FLC 3.1, ATG4B inhibitor -24.1, NALP1 inh 8.3 and UCH37 DUB inh -4.3.
Screening C/C(=N\O)c1ccc2[nH]ccc2c1 returned NLRP3 yeast inh 14.3, ALR inh 58.2, Calb FLC 2.5, ATG4B inhibitor 2.6 and NALP1 inh 8.5.
Screening O=C(C=NO)NCCCNCc1ccccc1 returned UCH37 DUB inh -0.4.
Screening COc1ccc(NC2CCCN(C(=O)CCc3cccc(F)c3)C2)cc1 (configuration not stated) returned NLRP3 yeast inh 11.8, ALR inh 99.5*, Calb FLC -12.4, ATG4B inhibitor 14.7, NALP1 inh -18.0 and UCH37 DUB inh 3.5.
Screening COc1cc(/C=C/C(=O)O)ccc1O returned NLRP3 yeast inh -2.0, ALR inh 87.3*, Calb FLC 8.9, ATG4B inhibitor 0.6 and UCH37 DUB inh -1.9.
`CCCc1ccc(-c2cc(N)n[nH]2)cc1` gave NLRP3 yeast inh -5.0, ALR inh 98.9*, Calb FLC -5.0, ATG4B inhibitor -2.1, NALP1 inh 3.6 and UCH37 DUB inh 1.9.
COc1cccc(-n2c(CCn3nc(C)c([N+](=O)[O-])c3C)n[nH]c2=S)c1 was read as NLRP3 yeast inh 10.4, ALR inh 85.5*, Calb FLC 0.9, ATG4B inhibitor -4.0, NALP1 inh 20.2 and UCH37 DUB inh 1.8.
Screening CCn1nc(C)cc1C(=O)Sc1ccc(C)cc1 returned NLRP3 yeast inh 9.5, ALR inh 98.3*, Calb FLC -3.1, ATG4B inhibitor 0.3 and UCH37 DUB inh 6.2.
CCOC(=O)c1ccc(CSC(=N)N)o1 was read as NLRP3 yeast inh -9.8, ALR inh 98.9*, Calb FLC 3.1, ATG4B inhibitor 2.7, NALP1 inh -5.6 and UCH37 DUB inh 5.4.
Cn1cc(SCC(=O)Nc2nccs2)c2ccccc21 was read as NLRP3 yeast inh 21.5, ALR inh 97.7*, Calb FLC -2.6, ATG4B inhibitor -7.8, NALP1 inh 20.6 and UCH37 DUB inh 1.9.

Assay outcomes from PubChem.
